# Bioassay records deposited in PubChem BioAssay by several laboratories.
# The list is not random: actives were taken first. Their share in the collection is about 2.6%.
# T cruzi inh: blocks replication of Trypanosoma cruzi | inhibition, % (test concentration not listed) | actives 1.4% (n = 300,000) | T. cruzi beta-gal in NIH3T3, luminescence, 90 h;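 active = mean inhibition across valid replicates above about 55%, limit read from the data; inconclusive = mean below that limit but half or more replicates reach it; inactive = mean below it, under half of replicates reach it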;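 note: signal also drops with host cell toxicity which is not excluded here; 0% = plate median of DMSO wells and 100% = zero luminescence signal; higher percent means less beta-gal luminescence so fewer parasites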
#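 Read-out: Parasite load inhibition, % | Test system: Mouse NIH/3T3 fibroblasts infected with β-gal-expressing T. cruzi Tulahuen C4 | Amount: 5,000 cells/well | Medium: DMEM, 2% fetal bovine serum | Signal: GalScreen β-gal luminescence, detergent lysis, 60 min | Timing: 3 h attach, ≥90 h co-culture | Also added: Tulahuen C4 trypomastigotes, 5000/well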
# CHT inh: human CHT choline transport inhibition; Q9GZV3; CHT-expressing cells, membrane potential dye, choline response; hits give low values; B-score at 10 µM; actives 0.86% (n = 310,000); AID 488975;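 active = B-score over 3 SD under the library average, and starting fluorescence ratio not unusually high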;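 note: choline stimulus applied at its EC90 after an EC20 pre-addition; B-score computed on integrated fluorescence ratio after choline addition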
# Target sequence (Q9GZV3 whole entry, looked up): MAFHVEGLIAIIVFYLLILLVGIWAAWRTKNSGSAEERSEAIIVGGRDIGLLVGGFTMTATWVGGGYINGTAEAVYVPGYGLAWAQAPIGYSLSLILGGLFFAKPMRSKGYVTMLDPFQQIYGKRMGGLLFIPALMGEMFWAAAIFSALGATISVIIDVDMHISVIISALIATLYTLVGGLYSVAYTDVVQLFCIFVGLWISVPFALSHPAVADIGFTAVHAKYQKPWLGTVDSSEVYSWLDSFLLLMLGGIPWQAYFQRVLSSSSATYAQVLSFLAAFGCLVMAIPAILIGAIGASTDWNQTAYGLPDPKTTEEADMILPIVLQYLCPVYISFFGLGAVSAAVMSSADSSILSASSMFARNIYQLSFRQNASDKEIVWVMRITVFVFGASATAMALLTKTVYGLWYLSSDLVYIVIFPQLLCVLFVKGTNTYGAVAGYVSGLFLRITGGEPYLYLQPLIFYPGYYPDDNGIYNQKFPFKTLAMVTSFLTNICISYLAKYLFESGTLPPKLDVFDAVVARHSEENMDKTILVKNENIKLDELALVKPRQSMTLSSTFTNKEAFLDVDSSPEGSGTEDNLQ
# PolyA inhibitor: yeast polyadenylation inhibition; activity score, % at 12 µM; actives 0.02% (n = 300,000); AID 1875; S. cerevisiae SKY197-pL101 polyadenylation reporter, beta-gal luminescence; efflux-impaired pdr1/pdr3 knockout yeast; score 100 = 6 SD above DMSO;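 active = lowest replicate activity score at least 50, where 100 means six control SD above control mean; inconclusive = lowest score under 50 but half or more replicates reach 50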;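 note: yeast exposed to compound for 9 h at 30 °C; higher score means more reporter readthrough which indicates perturbed polyadenylation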
# CHT allo act: human CHT allosteric activation; CHT-expressing cells, membrane potential dye, choline EC20; hits give high values; LV-AA mutant CHT in HEK293 cells; B-score at 10 µM; actives 0.49% (n = 310,000);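 active = initial fluorescence not abnormally high and integrated response B-score, plate-corrected, over 3 SD above library mean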
# CHT activ conf: confirmation of human choline transporter (CHT) activators; shares compounds with CHT allo act; actives 91% (n = 2,500); activation, % at 10 µM; AID 504833; CHT-expressing cells, membrane potential dye fluorescence (FDSS); % of choline EC20–EC90 response window; HEK293 expressing CHT LV-AA mutant; choline added at its EC20;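 active = primary screen active, with duplicate mean activation above negative control mean plus 3 SD, cut at about 11% in these data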
# HEK293 MP dye: CHT activator counter-screen hit in parental HEK293 cells | shares compounds with CHT allo act | membrane potential dye fluorescence (FDSS); measured after EC20 choline addition | ratio readout change at 10 µM, hits read low | actives 62% (n = 2,500);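 active = duplicate-averaged ratio beyond 3 SD from buffer wells, up or down, though filed actives are nearly all decreases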
# * = called active by the depositor; i = inactive; ? = inconclusive; . = not tested or not shown.
SMILES,T cruzi inh,CHT inh,PolyA inhibitor,CHT allo act,CHT activ conf,HEK293 MP dye
NC(=S)N=Nc1c(O)n(Cc2ccc(F)cc2)c2ccccc12,46,i,19,i,.,.
CC1CCCCN1S(=O)(=O)c1ccc(C(=O)Nc2ccccc2-c2nc3ccccc3[nH]2)cc1 (stereo not given),50,i,-1,i,.,.
NS(=O)(=O)c1ccc(-c2cccc(/C=C3\SC(=O)NC3=O)c2)cc1,-12,i,0,i,.,.
Cc1cc(OCC(=O)NC2CC(C)(C)NC(C)(C)C2)c2c(C)cc(=O)oc2c1,8,i,3,i,66*,-45*
COc1ccc(S(=O)(=O)N2CCCCCC2)cc1C(=O)N1CCCC(C(F)(F)F)C1 (stereo not given),8,i,19,10*,15*,i
Cc1[nH]ccc2c1[nH]c1cc(=O)ccc12,-3,i,-4,i,50*,-49*
O=C(CSC1=NCCN1)Nc1cccc([N+](=O)[O-])c1,-20,i,-9,6.7*,51*,-45*
Cc1cccc2c(=O)cc(C)n(CC(=O)N3CCCCC3)c12,4,i,0,7.6*,62*,-70*
Cc1ccc2nc(-c3ccncc3)cc(-c3ccccc3)c2c1,51,i,-35,i,.,.
c1cncc(-c2nc(NCC3CCCO3)c3ccccc3n2)c1 (stereo not given),20,i,4,i,22*,-33*
CCC[n+]1c2ccccc2cc2ccccc21,61*,i,-2,i,76*,-71*
c1ccc(Cn2c[n+](Cc3ccccc3)c3ccccc32)cc1,?,i,9,i,46*,i
COc1cc2c(cc1OC)n(CC(=O)NC1CCCCCC1)n1c(C)cc(=O)nc21,12,i,9,i,.,.
N#Cc1c(NCCCO)nc(-c2ccccc2)c2c1CCCC2,14,i,-25,i,.,.
COCCCNC(=S)Nc1ccc2nc(N3CCOCC3)cc(C)c2c1,-7,i,-4,i,.,.
C=CCn1c[n+](CC(=O)c2ccc(Br)s2)c2ccccc21,10,i,1,i,45*,-27*
COc1ccc(C(=O)Nc2ccc(S(=O)(=O)Nc3cnc4ccccc4n3)cc2)cc1,2,i,1,i,.,.
Cc1c(C)n(CCCN(C)C)c2ncnc(Nc3ccccc3)c12,?,i,13,i,.,.
Cc1cccn2c(CN3CCNC(=O)CC3)c(C(=O)N(C)CCc3ccccc3)nc12,-1,i,-10,i,1,i
O=C(COc1ccccc1)Nc1nnc(S(=O)(=O)N2CCCCCC2)s1,12,i,-5,i,.,.
CC[n+]1c(C)sc2cc(C)ccc21,18,i,-10,i,68*,-58*
COc1cc2c(cc1OC)C(c1cccc([N+](=O)[O-])c1)N(C(=O)c1ccc(F)cc1)CC2 (stereo not given),6,i,-29,7.1*,46*,i
Cc1ccc2nc(Cl)c(/C=N/n3c(C)nnc3C)cc2c1,-10,i,9,8*,43*,-54*
CCNc1nc(NC(C)(C)C)nc(N(CC)n2cnnc2)n1,15,i,-1,i,.,.
CC(C)C(=O)N1CCN(c2cc(N3CCN(C)CC3)c(F)cc2[N+](=O)[O-])CC1,77*,i,7,7.9*,45*,-49*
SMILES,T cruzi inh,CHT inh,PolyA inhibitor,CHT allo act,CHT activ conf,HEK293 MP dye
N#C/C(=N\Nc1ccccc1Cl)C(=O)c1ccccc1,0,i,-9,i,.,.
CCN(CC)c1nc(N2CCN(C)CC2)nc2ccccc12,22,i,11,i,60*,-58*
CC(=O)Nc1nc2ccccc2n1Cc1ccc(Cl)cc1,?,i,-7,i,.,.
CCCCCCCC[n+]1c(C)n(-c2ccccc2)c2ccc(NC(C)=O)cc21,65*,i,14,10*,78*,-33*
CCC(c1nnnn1CCc1ccccc1)N(Cc1ccco1)Cc1cc2cc(C)cc(C)c2[nH]c1=O (stereo not given),13,i,2,i,.,.
COc1ccccc1CN1CCC(CNS(=O)(=O)c2cc(-c3onc(C)c3C)ccc2OC)CC1,35,i,3,i,39*,-48*
O=C(NCc1ccccc1)c1ccc(CN2CCC(Cc3ccccc3)CC2)cc1,25,i,15,i,.,.
N#CC(C#N)=c1ccc2c(c1)NC1(CCCCC1)N=2,11,i,-6,6.4*,51*,-64*
Cc1cc(C)n2nc(C(=O)Nc3ccc(S(=O)(=O)N4CCCCC4)cc3)nc2n1,4,i,11,i,22*,-24*
COc1ccccc1C(CNC(=O)c1cccc(S(=O)(=O)NCc2ccccc2)c1)N(C)C (stereo not given),9,i,-13,i,.,.
C[n+]1ccccc1/C=C/c1ccccc1Cl,15,i,-7,i,.,.
CCN(CC)CCSc1nnc2c3ccccc3n(CCc3ccccc3)c2n1,33,i,6,8.5*,31*,-35*
Cc1cc(OC(=O)c2ccc(Cl)cc2Cl)c([N+](=O)[O-])c(=O)[nH]1,-8,i,0,i,.,.
O=C(Nc1nc2ccc(F)cc2s1)C1CCN(S(=O)(=O)c2cc([N+](=O)[O-])ccc2Cl)CC1,49,i,-1,i,.,.
Cc1[nH]c2ccc(Cl)cc2c(=O)c1CN1CCCC1,-6,i,-3,i,.,.
Cc1nn(-c2ccc(Cl)cc2)c(Cl)c1/C=N/NC(=O)c1ccc(NS(=O)(=O)c2cccs2)cc1,28,i,14,i,.,.
O=C(c1ccc([N+](=O)[O-])s1)N1CCc2ccccc21,37,i,-15,i,.,.
O=C(Nc1cc(Cl)ccc1-n1cncn1)c1cc(F)c(F)c(F)c1F,6,i,-15,i,.,.
Cc1ccc(S(=O)(=O)Oc2cccc(/C=N/Nc3ccc(C(=O)O)cc3)c2)cc1,4,i,1,i,.,.
Cc1ccccc1Nc1c(-c2cccnc2)nc2ccccn12,-14,i,-4,7.5*,50*,-51*
CN(CC(O)Cn1c2ccccc2c2ccccc21)S(C)(=O)=O (stereo not given),.,i,-6,i,.,.
NNC(=O)c1ccc(COCC(F)(F)F)cc1,-10,i,9,i,-6,i
COc1ccc2c(c1)N1CCN=C1N2C,2,i,1,8.9*,65*,-65*
O=C1c2ccccc2C(=O)N1CCCCSc1nc2ccccc2c(=O)n1CCCN1CCOCC1,28,i,6,i,35*,i
Cc1cccc(N2CCN(C(=O)c3ccc(-n4cncn4)c([N+](=O)[O-])c3)CC2)c1C,-5,i,-5,i,.,.
